This is an account of results in PubChem BioAssay.

Activity calls are given as the source filed them.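 Rule for the calls, unless noted: active = viability at or below 10% of carrier control in both of two separate runs; inconclusive = viability at or below 10% in only one of the two runs; inactive = the rest.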

The nature of assay [1]: Her2 expression decrease, cell viability multiplex – SKBR3 breast tumor cells, AlphaScreen, ATP viability, primary screen (AID 461;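 active = Her2 level under about 52% in both replicate screens, with viability over 70% of control, limit read from the data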;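 for Her2 level: lower value means less Her2 protein in the cells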;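 for viability: percent of carrier control wells set as 100% viability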). The conditions noted are these: SKBR3 Her2 protein level, 18-24 h, measured here: SKBR3 viability, ATP luminescence, at 10 µM. For orientation: In Alpha technology, singlet oxygen from a donor bead excites a nearby acceptor bead.
In assay [2] the target is Receptor tyrosine-protein kinase erbB-2 (Homo sapiens) (UniProt P04626). The assay is described as above. The conditions noted are these: 18-24 h, at 10 µM, stronger effect = lower value.
Receptor tyrosine-protein kinase erbB-2 (Homo sapiens), sequence (P04626 whole entry, looked up): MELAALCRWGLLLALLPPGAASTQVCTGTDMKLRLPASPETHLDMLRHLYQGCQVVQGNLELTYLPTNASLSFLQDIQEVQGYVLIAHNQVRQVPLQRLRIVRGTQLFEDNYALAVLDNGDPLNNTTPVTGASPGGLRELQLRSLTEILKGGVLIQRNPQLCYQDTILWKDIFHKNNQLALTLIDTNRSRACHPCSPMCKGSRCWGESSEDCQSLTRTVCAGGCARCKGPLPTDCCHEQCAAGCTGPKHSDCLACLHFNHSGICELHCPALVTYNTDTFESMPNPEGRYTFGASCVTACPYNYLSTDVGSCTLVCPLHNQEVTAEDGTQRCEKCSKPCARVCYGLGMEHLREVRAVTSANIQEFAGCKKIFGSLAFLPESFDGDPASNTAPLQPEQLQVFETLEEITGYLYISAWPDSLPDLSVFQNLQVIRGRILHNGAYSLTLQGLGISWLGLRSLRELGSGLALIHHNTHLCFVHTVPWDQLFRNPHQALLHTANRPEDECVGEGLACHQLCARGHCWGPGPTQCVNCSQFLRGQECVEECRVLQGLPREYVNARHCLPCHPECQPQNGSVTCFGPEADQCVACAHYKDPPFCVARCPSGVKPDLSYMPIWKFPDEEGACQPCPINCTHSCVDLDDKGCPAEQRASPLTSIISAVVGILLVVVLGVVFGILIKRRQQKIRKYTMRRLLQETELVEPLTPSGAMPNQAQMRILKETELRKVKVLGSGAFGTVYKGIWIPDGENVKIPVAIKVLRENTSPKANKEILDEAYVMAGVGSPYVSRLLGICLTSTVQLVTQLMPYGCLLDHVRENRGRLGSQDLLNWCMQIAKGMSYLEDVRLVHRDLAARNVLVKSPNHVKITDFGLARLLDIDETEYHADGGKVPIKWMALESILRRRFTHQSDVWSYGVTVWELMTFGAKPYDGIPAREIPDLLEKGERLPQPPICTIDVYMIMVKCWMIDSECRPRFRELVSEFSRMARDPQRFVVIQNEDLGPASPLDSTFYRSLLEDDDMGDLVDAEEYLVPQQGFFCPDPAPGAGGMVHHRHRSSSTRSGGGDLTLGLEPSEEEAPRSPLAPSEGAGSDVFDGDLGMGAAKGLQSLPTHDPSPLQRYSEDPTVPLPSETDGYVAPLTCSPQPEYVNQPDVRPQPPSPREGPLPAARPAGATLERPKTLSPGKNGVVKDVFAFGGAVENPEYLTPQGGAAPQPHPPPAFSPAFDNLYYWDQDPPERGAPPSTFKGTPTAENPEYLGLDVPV
Assay [3] can be described thus: reduced viability of SK-BR-3 breast cancer cells – cell-based, 24 h, human, pilot screen (AID 572).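 Note: compound exposure lasted between 18 and 24 h rather than exactly 24 h; 100% = carrier-treated control wells.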 The settings on record: SK-BR-3 viability, CellTiter-Glo luminescence, at 10 µM, stronger effect = lower value. (In ATP-based viability assays light output follows the ATP content of the culture.)
The nature of assay [4]: HUVEC growth inhibition – cell-based, human, primary screen (AID 575;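 active = viability at or below 30% in both replicate assays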;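 note: 100% = median of untreated cell wells with 0.1% DMSO on each plate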). The conditions noted are these: HUVEC proliferation, CellTiter-Glo luminescence, 72 h; at 10 µM; stronger effect = lower value. In outline:
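Test system – primary HUVEC, no more than 12 passages · Dosing – one dose, 10 µM final, 0.1% DMSO · Times – 72 h treatment at 37 °C · Measured by – ATP-based CellTiter-Glo luminescent read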

A short description of assay [5]: H69AR cell proliferation blockers – human, duplicate replicates, primary screen (AID 580;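 active = viability at or under a set limit in both replicates, limit being median viability minus 3 SD, cut at about 48% in these data, passing the limit was not always enough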;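 note: 100% = mean luminescence of untreated wells and 0% = no signal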). The settings on record: H69AR lung tumor cells viability, ATP luminescence, 72 h; at 10 µM; stronger effect = lower value.
The nature of assay [6]: MRP1 drug-resistance reversers in H69AR cells – cell-based, doxorubicin co-treatment, pilot screen (AID 601;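 active = viability loss from added drug above about 55%, and viability with drug at most 40%, in both replicates, limit read from the data, passing the limit was not always enough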). The conditions noted are these: CellTiter-Glo, 72 h, at 10 µM; for differential viability (reversal): stronger effect = higher value.
Assay [7] is described as follows: yeast transport mutant growth inhibition pilot in 384-well plates, post-Golgi transport modulator project (AID 636; in the data active = inhibition above about 31%). The settings on record: absorbance 615 nm, about 18 h, stronger effect = higher value.
The nature of assay [8]: growth suppression of yeast trafficking mutant, preliminary HTS, modulators of trafficking downstream of Golgi apparatus project, 1536-format plate, OD 615 nm (AID 637; in the data active = inhibition above about 30%). The settings on record: yeast transport mutant growth, absorbance 615 nm, 18 h; stronger effect = higher value.
Where [9] appears, read: H69AR cells + 2 uM doxorubicin, measured here: viability with 2 uM doxorubicin, stronger effect = lower value.
Where [10] appears, read: H69AR cells, compound alone cytotoxicity.

`COc1ccc(N2CCN(c3ncnc4c3cnn4-c3ccc(C)cc3C)CC2)cc1`: the viability – broadly, a read-out of living cells in per cent, often relative to untreated cells – in assay [1] is 81%; in assay [3], 81% (inactive); in assay [4], 87.1% (inactive); in assay [5], 66.2% (inactive); in assay [6] (setting [9]), 19.4%; in assay [6] (setting [10]), 66.2%. In assay [2], the Her2 level was 72.5% (inactive). The differential viability (reversal) in assay [6] (H69AR cells + 2 uM doxorubicin) is 46.8% (inactive). The inhibition (commonly the change of the read-out against control, counted positive when it falls) is -1.58% (inactive) in assay [7] and -1.29% (inactive) in assay [8].
Take `O=C(CSc1ncnc2c1cnn2Cc1ccccc1)Nc1ccc2c(c1)OCCO2`: the viability is 109% in assay [1]; 109% (inactive) in assay [3]; 74.9% (inactive) in assay [4]; 56.1% (inactive) in assay [5]; 61.3% in assay [6] (setting [9]); 56.1% in assay [6] (setting [10]). The Her2 level in assay [2] was 98.5% (inactive). Also, the differential viability (reversal) in assay [6] (H69AR cells + 2 uM doxorubicin) was -5.15% (inactive). Besides, the inhibition in assay [7] was -4.68% (inactive); in assay [8] it was -6.23% (inactive).
For the compound `COc1ccc(Oc2nc(Oc3ccc(OC)cc3)nc(Oc3ccc(OC)cc3)n2)cc1`, the viability is 104% in assay [1]; 104% (inactive) in assay [3]; 95.6% (inactive) in assay [4]; 94.6% (inactive) in assay [5]; 87.7% in assay [6] (setting [9]); 94.6% in assay [6] (setting [10]). Moreover, the Her2 level in assay [2] is 102% (inactive). In assay [6] (H69AR cells + 2 uM doxorubicin), the differential viability (reversal) is 6.92% (inactive). In addition, the inhibition is -0.93% (inactive) in assay [7] and -5.81% (inactive) in assay [8].
In the case of `COC(=O)c1ccc(CSc2nc(-c3ccc(OC)cc3)nc3c2c(=O)n(C)c(=O)n3C)o1`, the viability in assay [1] was 100%; in assay [3], 100% (inactive); in assay [4], 85.8% (inactive); in assay [5] it was 77.4% (inactive); in assay [6] (setting [9]), 89%; in assay [6] (setting [10]) it was 77.4%. The Her2 level in assay [2] was 74% (inactive). For the same compound, in assay [6] (H69AR cells + 2 uM doxorubicin), the differential viability (reversal) is -11.5% (inactive). Also, the inhibition in assay [7] was -4.8% (inactive); in assay [8] it was -3.11% (inactive).
For `CCn1c(C(=O)OC)cc2c1ccn2-c1ccc(F)cc1`, the viability is 91% in assay [1]; 91% (inactive) in assay [3]; 86.1% (inactive) in assay [4]; 83% (inactive) in assay [5]; 75.9% in assay [6] (setting [9]); 83% in assay [6] (setting [10]). The Her2 level in assay [2] is 80.5% (inactive). Moreover, the differential viability (reversal) in assay [6] (H69AR cells + 2 uM doxorubicin) was 7.09% (inactive). Besides, the inhibition in assay [7] is -5.13% (inactive); in assay [8] it was -1.82% (inactive).
On to `CN(C)c1cccc2c(S(=O)(=O)Nc3ccccn3)cccc12`, for which the viability in assay [1] was 96.5%; in assay [3] it was 96.5% (inactive); in assay [4], 109% (inactive); in assay [5], 101% (inactive); in assay [6] (setting [9]), 98.7%; in assay [6] (setting [10]), 101%. Moreover, in assay [2], the Her2 level was 95.5% (inactive). Moreover, the differential viability (reversal) in assay [6] (H69AR cells + 2 uM doxorubicin) is 2.54% (inactive). The values for the inhibition in assay [7] and in assay [8] were -6.8% (inactive) and 1.43% (inactive), respectively.
For `Cc1ccc(-n2nc(C(=O)N3CCN(C)CC3)c3c4ccccc4n(C)c3c2=O)cc1`, the viability in assay [1] was 90.5%; in assay [3] it was 90.5% (inactive); in assay [4], 99.9% (inactive); in assay [5], 96.8% (inactive); in assay [6] (setting [9]), 93.9%; in assay [6] (setting [10]), 96.8%. In assay [2], the Her2 level was 80% (inactive). For the same compound, the differential viability (reversal) in assay [6] (H69AR cells + 2 uM doxorubicin) was 2.81% (inactive). The figures for the inhibition in assay [7] and in assay [8] were -1.97% (inactive) and -1.61% (inactive), respectively.
Consider `CCOC(=O)N1CCC(NC(=O)CS(=O)(=O)Cc2nc(-c3ccccc3C)oc2C)CC1`, for which the viability in assay [1] was 105%; in assay [3] it was 105% (inactive); in assay [4] it was 114% (inactive); in assay [5], 95.7% (inactive); in assay [6] (setting [9]) it was 100%; in assay [6] (setting [10]), 95.7%. For the same compound, the Her2 level in assay [2] was 95% (inactive). In addition, in assay [6] (H69AR cells + 2 uM doxorubicin), the differential viability (reversal) is -4.35% (inactive). The results for the inhibition in assay [7] and in assay [8] were -3.73% (inactive) and 0.66% (inactive), respectively.
Turning to `CCOC(=O)c1cc2c(=O)n3cccc(C)c3nc2n(CCc2ccccc2)c1=N`, the viability is 82% in assay [1]; 82% (inactive) in assay [3]; 75.9% (inactive) in assay [4]; 77.9% (inactive) in assay [5]; 79.8% in assay [6] (setting [9]); 77.9% in assay [6] (setting [10]). Besides, the Her2 level in assay [2] was 72% (inactive). Further, the differential viability (reversal) in assay [6] (H69AR cells + 2 uM doxorubicin) is -1.89% (inactive). Also, the figures for the inhibition in assay [7] and in assay [8] were -4.8% (inactive) and 5.9% (inactive), respectively.
For the compound `CC1(C)Cc2noc(N)c2C(C)(C)N1OC(=O)c1ccccc1`, the viability was 107% in assay [1]; 107% (inactive) in assay [3]; 104% (inactive) in assay [4]; 107% (inactive) in assay [5]; 86.2% in assay [6] (setting [9]); 107% in assay [6] (setting [10]). Also, the Her2 level in assay [2] is 132% (inactive). Also, the differential viability (reversal) in assay [6] (H69AR cells + 2 uM doxorubicin) was 21.2% (inactive). The results for the inhibition in assay [7] and in assay [8] were 0% (inactive) and -5.4% (inactive), respectively.
Turning to `CCOC(=O)c1sc(NC(=O)C2CC=CCC2C(=O)O)nc1C` (stereo not given), the viability in assay [1] was 105%; in assay [3] it was 105% (inactive); in assay [4], 100% (inactive); in assay [5], 98.1% (inactive); in assay [6] (setting [9]) it was 97.1%; in assay [6] (setting [10]), 98.1%. In addition, the Her2 level in assay [2] was 92.5% (inactive). Further, the differential viability (reversal) in assay [6] (H69AR cells + 2 uM doxorubicin) was 1.07% (inactive). Further, the inhibition is -1.04% (inactive) in assay [7] and -1.64% (inactive) in assay [8].
In the case of `CCCC(=O)N(c1ccc2oc(=O)sc2c1)S(=O)(=O)c1ccccc1`, the viability was 75.5% in assay [1]; 75.5% (inactive) in assay [3]; 78.3% (inactive) in assay [4]; 60% (inactive) in assay [5]; 80.9% in assay [6] (setting [9]); 60% in assay [6] (setting [10]). Moreover, the Her2 level in assay [2] is 78.5% (inactive). For the same compound, the differential viability (reversal) in assay [6] (H69AR cells + 2 uM doxorubicin) is -20.9% (inactive). In addition, the figures for the inhibition in assay [7] and in assay [8] were -2.86% (inactive) and -3.81% (inactive), respectively.
Regarding `CCN(CC)c1nc2nonc2nc1N(CC)CC`, the viability in assay [1] is 101%; in assay [3], 101% (inactive); in assay [4], 110% (inactive); in assay [5], 104% (inactive); in assay [6] (setting [9]) it was 99.2%; in assay [6] (setting [10]), 104%. For the same compound, the Her2 level in assay [2] was 92% (inactive). The differential viability (reversal) in assay [6] (H69AR cells + 2 uM doxorubicin) is 4.4% (inactive). Moreover, the inhibition in assay [7] is -6.53% (inactive); in assay [8], 3.17% (inactive).
Regarding `Cc1cc(C)nc(Sc2ccc3nnc(C(F)(F)C(F)(F)C(F)(F)F)n3n2)n1`, the viability in assay [1] was 83.5%; in assay [3] it was 83.5% (inactive); in assay [4], 99.6% (inactive); in assay [5], 102% (inactive); in assay [6] (setting [9]) it was 87.6%; in assay [6] (setting [10]) it was 102%. The Her2 level in assay [2] is 86.5% (inactive). Moreover, the differential viability (reversal) in assay [6] (H69AR cells + 2 uM doxorubicin) was 14.1% (inactive). For the same compound, the values for the inhibition in assay [7] and in assay [8] were -6.89% (inactive) and 3.93% (inactive), respectively.
